Data set [1] can be described thus: Induction of glutathione reactivity in pH 7.4 PBS buffer assessed as compound formation at 10 mM Andrographolide-14a-O iodoacetate and 10 mM GSH at 50 degC incubated for 8 hrs under argon atmosphere by reverse phase HPLC method. It counts as physicochemical. The settings on record: pH 7.4, 8 h, 10000 µM. A digest of the protocol:
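Ethanolic compound and GSH added to PBS, final 10 mM each with buffer at 2 mM, heated at 50 °C for 8 h.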

The test system of data set [2] is MCF7. The data set can be described thus: Cytotoxicity against human MCF7 cells. The data set is classed as functional. A digest of the protocol:
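MTT viability: 10,000 cells/well, 48 h exposure to increasing concentrations, MTT 2.5 mg/mL for 6 h at 37 °C, NP-40/HCl solubilization, absorbance 570 nm. MCF-7 in DMEM with 10% FBS; MCF-10A normal cells run alongside. LC50 from three independent experiments.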

The subject of data set [3] is HEK293. Description: Increase in Bax expression in p53 deficient HEK293 cells at LC50 level after 48 hrs by Western blot method. As to conditions: Homo sapiens. The data set is classed as functional, cell-based.
Data set [4] relates to HEK293. The data set can be described thus: Induction of cell cycle arrest in HEK293 cells assessed as accumulation at S phase at 5 uM after 48 hrs by propidium iodide staining based flow cytometry (reference value: 19.9 +/- 0.5%). The data set is classed as functional, Homo sapiens.
In data set [5] the test system is HEK293. Description: Reduction in Bcl-xL expression in HEK293 cells at LC50 level after 48 hrs by Western blot method. As to conditions: Homo sapiens. The data set is classed as functional, cell-based.
Data set [6] deals with HEK293. Description: Induction of cell cycle arrest in HEK293 cells assessed as accumulation at G2/M phase at 15 uM after 48 hrs by propidium iodide staining based flow cytometry (reference value: 2.63 +/- 0.7%). The data set is classed as functional, Homo sapiens.
A short description of data set [7]: Binding affinity to GC-28 DNA (unknown origin) minor groove by DAPI staining based spectrophotometry. A digest of the protocol: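 DAPI–DNA complex fluorescence read at 460 nm emission band; test compound added to the preformed complex and loss of fluorescence followed.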
Data set [8] deals with HEK293. The data set can be described thus: Increase in caspase-3 expression in HEK293 cells at LC50 level after 48 hrs by immunocytochemistry. It counts as functional, cell-based. As to conditions: Homo sapiens.
Data set [9] deals with HEK293. Description: Induction of cell cycle arrest in HEK293 cells assessed as accumulation at G1 phase at 15 uM after 48 hrs by propidium iodide staining based flow cytometry (reference value: 53.21 +/- 0.8%). The data set is classed as functional, Homo sapiens.
Data set [10] has as its system HEK293. Description: Induction of apoptosis in HEK293 cells assessed as apoptotic nuclei formation at 10 uM after 48 hrs by DAPI staining based fluorescence microscopy. It counts as functional, cell-based. As to conditions: Homo sapiens.
For data set [11], the system named is HEK293. The data set can be described thus: Reduction in NFkappaB expression in HEK293 cells at LC50 level after 48 hrs by Western blot method. The data set is classed as functional, cell-based. As to conditions: Homo sapiens.
The test system of data set [12] is HEK293. Description: Induction of apoptosis in HEK293 cells at 5 uM after 48 hrs by propidium iodide staining based flow cytometry (reference value: 24.26 +/- 0.8%). The data set is classed as functional, Homo sapiens.
The subject of data set [13] is HEK293. The data set can be described thus: Induction of apoptosis in HEK293 cells at 5 to 20 uM after 48 hrs by DAPI staining based fluorescence microscopy. The data set is classed as functional, cell-based. The settings on record: Homo sapiens.
The subject of data set [14] is HEK293. Description: Reduction in Bcl-xL expression in p53 deficient HEK293 cells at LC50 level after 48 hrs by Western blot method. The data set is classed as functional, cell-based. As to conditions: Homo sapiens.
Data set [15] concerns HEK293. Description: Increase in p53 expression in HEK293 cells at LC50 level after 48 hrs by Western blot method. The data set is classed as functional, cell-based. As to conditions: Homo sapiens.
The subject of data set [16] is HEK293. Description: Induction of apoptosis in HEK293 cells at 15 uM after 48 hrs by propidium iodide staining based flow cytometry (reference value: 24.26 +/- 0.8%). It counts as functional, Homo sapiens.
Data set [17] concerns HEK293. Description: Induction of apoptosis in HEK293 cells at 20 uM after 48 hrs by propidium iodide staining based flow cytometry (reference value: 24.26 +/- 0.8%). It counts as functional, Homo sapiens.
Data set [18] has as its system HEK293. Description: Induction of cell cycle arrest in HEK293 cells assessed as accumulation at S phase at 20 uM after 48 hrs by propidium iodide staining based flow cytometry (reference value: 19.9 +/- 0.5%). The data set is classed as functional, Homo sapiens.
In data set [19] the test system is HEK293. Description: Increase in p53 expression in p53 deficient HEK293 cells at LC50 level after 48 hrs by Western blot method. The data set is classed as functional, cell-based. The settings on record: Homo sapiens.
In data set [20] the test system is HEK293. Description: Increase in PARP cleavage in p53 deficient HEK293 cells at LC50 level after 48 hrs by Western blot method. It counts as functional, cell-based. The settings on record: Homo sapiens.
The test system of data set [21] is HEK293. Description: Increase in Bax expression in HEK293 cells at LC50 level after 48 hrs by Western blot method. It counts as functional, cell-based. As to conditions: Homo sapiens.
A further data set deals with Vero. Description: Cytotoxicity against african green monkey Vero cells after 48 hrs by MTT assay. As to conditions: chlorocebus sabaeus. The data set is classed as cell-based. A digest of the protocol: (§1)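 Cells seeded at 10,000 per well and exposed to increasing compound concentrations for 48 h. After a PBS wash, MTT (2.5 mg/mL) was added for 6 h at 37 °C, then detergent (10% NP-40, 4 mM HCl), and absorbance was read at 570 nm. LC50 is the concentration causing 50% cell death. Values are means of three independent experiments.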

Data set [22] addresses T1, Nuclear factor NF-kappa-B complex (Homo sapiens) (UniProt Q00653+P19838+Q04206). Description: Inhibition of NFkappaB (unknown origin) expressed in HEK293 cells assessed as reduction in transcriptional activity at 10 uM after 48 hrs by luciferase reporter gene assay. The data set is classed as cell-based. A digest of the protocol: (§2)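 HEK-293 at 70% confluence transfected by calcium phosphate with NF-kB luciferase ([…]) and b-Gal ([…]) plasmids, 6–8 h, then fresh serum medium 12 h; treated 48 h, lysed, luciferase read and normalized to b-galactosidase. Three independent experiments.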

For data set [23], the system named is HEK293. Description: Induction of cell death in HEK293 cells at 15 to 20 uM after 48 hrs by DAPI staining based fluorescence microscopy. It counts as functional. As to conditions: Homo sapiens.
Data set [24] relates to HEK293. The data set can be described thus: Induction of cell cycle arrest in HEK293 cells assessed as accumulation at G1 phase at 10 uM after 48 hrs by propidium iodide staining based flow cytometry (reference value: 53.21 +/- 0.8%). The data set is classed as functional, Homo sapiens.
A short description of data set [25]: Cytotoxicity against human MCF10A cells after 48 hrs by MTT assay. The data set is classed as cell-based. The settings on record: mcf-10a. A digest of the protocol: as §1
Data set [26] relates to HEK293. The data set can be described thus: Increase in PARP cleavage in HEK293 cells at LC50 level after 48 hrs by Western blot method. It counts as functional, cell-based. As to conditions: Homo sapiens.
Data set [27] deals with HEK293. Description: Induction of apoptosis in HEK293 cells at 20 uM after 48 hrs by propidium iodide staining based flow cytometry relative to untreated control. The data set is classed as functional, Homo sapiens.
For data set [28], the system named is HEK293. Description: Induction of cell cycle arrest in HEK293 cells assessed as accumulation at G1 phase at 20 uM after 48 hrs by propidium iodide staining based flow cytometry (reference value: 53.21 +/- 0.8%). It counts as functional, Homo sapiens.
Data set [29] concerns the target T1, Nuclear factor NF-kappa-B complex (Homo sapiens). The data set can be described thus: Inhibition of NFkappaB (unknown origin) expressed in HEK293 cells assessed as reduction in transcriptional activity after 48 hrs by luciferase reporter gene assay. The data set is classed as cell-based. A digest of the protocol:
as §2

Data set [30] concerns HEK293. Description: Induction of cell cycle arrest in HEK293 cells assessed as accumulation at G2/M phase at 5 uM after 48 hrs by propidium iodide staining based flow cytometry (reference value: 2.63 +/- 0.7%). The data set is classed as functional, Homo sapiens.
Data set [31] concerns HEK293. The data set can be described thus: Cytotoxicity against HEK293 cells after 48 hrs by MTT assay. It counts as functional. The settings on record: Homo sapiens, HEK293, 48 h; read-out: LC50 (the source's name). A digest of the protocol:
as §1

Data set [32] can be described thus: Retention time of the compound by HPLC method. The data set is classed as physicochemical.
Data set [33] deals with HEK293. Description: Induction of cell cycle arrest in HEK293 cells assessed as accumulation at G2/M phase at 20 uM after 48 hrs by propidium iodide staining based flow cytometry (reference value: 2.63 +/- 0.7%). The data set is classed as functional, Homo sapiens.
The subject of data set [34] is HEK293. Description: Reduction in NFkappaB expression in p53 deficient HEK293 cells at LC50 level after 48 hrs by Western blot method. The data set is classed as functional, cell-based. The settings on record: Homo sapiens.
The subject of data set [35] is HEK293. The data set can be described thus: Induction of cell cycle arrest in HEK293 cells assessed as accumulation at G2/M phase at 10 uM after 48 hrs by propidium iodide staining based flow cytometry (reference value: 2.63 +/- 0.7%). It counts as functional, Homo sapiens.
Data set [36] has as its system MCF7. The data set can be described thus: Cytotoxicity against human MCF7 cells after 48 hrs by MTT assay. It counts as functional. As to conditions: MCF7, 48 h, read-out: LC50 (the source's name). A digest of the protocol: as §1
The test system of data set [37] is HEK293. Description: Induction of cell cycle arrest in HEK293 cells assessed as accumulation at S phase at 15 uM after 48 hrs by propidium iodide staining based flow cytometry (reference value: 19.9 +/- 0.5%). It counts as functional, Homo sapiens.
Data set [38] concerns HEK293. Description: Induction of apoptosis in HEK293 cells at 10 uM after 48 hrs by propidium iodide staining based flow cytometry (reference value: 24.26 +/- 0.8%). The data set is classed as functional, Homo sapiens.
Data set [39] has as its system HEK293. Description: Induction of cell cycle arrest in HEK293 cells assessed as accumulation at S phase at 10 uM after 48 hrs by propidium iodide staining based flow cytometry (reference value: 19.9 +/- 0.5%). It counts as functional, Homo sapiens.
Data set [40] has as its system HEK293. Description: Induction of cell cycle arrest in HEK293 cells assessed as accumulation at G1 phase at 5 uM after 48 hrs by propidium iodide staining based flow cytometry (reference value: 53.21 +/- 0.8%). The data set is classed as functional, Homo sapiens.

The structures appear in SMILES notation. The source made the active and inactive calls. No cut-off for these calls is given here.

Consider three compounds from ChEMBL document CHEMBL3352171, “Synthesis and biological evaluation of andrographolide analogues as anti-cancer agents” (Eur J Med Chem, 2014).

T1 sequence (P19838 whole entry, looked up): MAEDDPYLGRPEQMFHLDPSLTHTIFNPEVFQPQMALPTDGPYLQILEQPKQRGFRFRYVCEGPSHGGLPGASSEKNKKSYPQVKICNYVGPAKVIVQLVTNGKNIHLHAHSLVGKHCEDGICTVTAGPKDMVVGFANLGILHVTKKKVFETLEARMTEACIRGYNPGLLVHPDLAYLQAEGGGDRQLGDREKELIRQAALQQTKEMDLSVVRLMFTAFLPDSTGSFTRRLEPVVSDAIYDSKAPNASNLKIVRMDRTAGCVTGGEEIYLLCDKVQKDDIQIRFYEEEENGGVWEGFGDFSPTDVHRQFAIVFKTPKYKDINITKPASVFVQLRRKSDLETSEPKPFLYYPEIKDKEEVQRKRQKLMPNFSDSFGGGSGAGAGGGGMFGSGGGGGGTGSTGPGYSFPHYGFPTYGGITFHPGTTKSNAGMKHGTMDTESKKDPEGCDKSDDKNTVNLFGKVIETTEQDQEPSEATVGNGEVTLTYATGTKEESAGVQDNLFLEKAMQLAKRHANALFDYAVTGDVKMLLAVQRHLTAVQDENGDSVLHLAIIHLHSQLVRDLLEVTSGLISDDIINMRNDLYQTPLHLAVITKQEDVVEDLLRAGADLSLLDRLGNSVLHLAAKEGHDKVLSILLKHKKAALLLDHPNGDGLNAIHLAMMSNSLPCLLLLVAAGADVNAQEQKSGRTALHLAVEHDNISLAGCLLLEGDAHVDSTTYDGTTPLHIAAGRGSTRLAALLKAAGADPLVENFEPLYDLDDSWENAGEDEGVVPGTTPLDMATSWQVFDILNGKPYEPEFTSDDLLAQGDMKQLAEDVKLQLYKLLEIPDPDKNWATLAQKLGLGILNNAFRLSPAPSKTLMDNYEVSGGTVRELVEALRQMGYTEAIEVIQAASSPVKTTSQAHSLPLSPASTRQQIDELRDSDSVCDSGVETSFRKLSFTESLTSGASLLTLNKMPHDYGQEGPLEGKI
T1 sequence (Q00653 whole entry, looked up): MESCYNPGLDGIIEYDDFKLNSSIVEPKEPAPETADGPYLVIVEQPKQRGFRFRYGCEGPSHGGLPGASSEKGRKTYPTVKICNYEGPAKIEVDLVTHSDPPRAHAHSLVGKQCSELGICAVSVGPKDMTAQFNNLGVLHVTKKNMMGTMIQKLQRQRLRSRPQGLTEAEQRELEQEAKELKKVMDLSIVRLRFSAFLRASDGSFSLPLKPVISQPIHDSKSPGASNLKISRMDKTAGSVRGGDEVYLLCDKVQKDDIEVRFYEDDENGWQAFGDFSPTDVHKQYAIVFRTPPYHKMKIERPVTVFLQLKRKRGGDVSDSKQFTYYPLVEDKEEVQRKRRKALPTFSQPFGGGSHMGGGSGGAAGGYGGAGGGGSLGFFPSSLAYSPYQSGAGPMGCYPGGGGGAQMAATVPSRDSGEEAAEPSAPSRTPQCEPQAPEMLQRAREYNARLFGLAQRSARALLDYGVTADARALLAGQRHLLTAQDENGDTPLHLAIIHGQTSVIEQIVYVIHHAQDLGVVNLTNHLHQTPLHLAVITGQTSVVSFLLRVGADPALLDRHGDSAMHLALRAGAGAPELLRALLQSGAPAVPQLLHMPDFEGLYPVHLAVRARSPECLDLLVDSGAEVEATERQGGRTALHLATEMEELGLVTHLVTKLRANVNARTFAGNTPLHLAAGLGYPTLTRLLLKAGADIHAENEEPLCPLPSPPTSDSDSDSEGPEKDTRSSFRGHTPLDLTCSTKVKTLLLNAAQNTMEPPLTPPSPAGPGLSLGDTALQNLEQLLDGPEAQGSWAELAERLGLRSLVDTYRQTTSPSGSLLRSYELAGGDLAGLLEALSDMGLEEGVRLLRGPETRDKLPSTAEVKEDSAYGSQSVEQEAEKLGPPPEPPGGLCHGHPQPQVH
T1 sequence (Q04206 whole entry, looked up): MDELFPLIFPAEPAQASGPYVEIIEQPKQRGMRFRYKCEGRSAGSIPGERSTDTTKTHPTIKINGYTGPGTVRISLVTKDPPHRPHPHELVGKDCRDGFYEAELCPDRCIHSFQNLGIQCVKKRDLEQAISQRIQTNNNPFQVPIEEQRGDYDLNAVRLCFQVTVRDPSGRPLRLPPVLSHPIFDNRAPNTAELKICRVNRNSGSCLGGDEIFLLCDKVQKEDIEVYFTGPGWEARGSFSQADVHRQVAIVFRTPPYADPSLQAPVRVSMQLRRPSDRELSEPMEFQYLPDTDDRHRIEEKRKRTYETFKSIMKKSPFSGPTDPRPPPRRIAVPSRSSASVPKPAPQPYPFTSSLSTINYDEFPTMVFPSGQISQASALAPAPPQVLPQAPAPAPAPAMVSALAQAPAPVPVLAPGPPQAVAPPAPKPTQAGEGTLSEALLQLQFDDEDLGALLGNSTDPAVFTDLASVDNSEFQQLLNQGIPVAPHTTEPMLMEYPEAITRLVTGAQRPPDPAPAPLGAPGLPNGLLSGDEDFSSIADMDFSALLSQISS

Consider `C=C1CC[C@@H]2[C@](C)(CO)[C@H](O)CC[C@@]2(C)[C@@H]1CC(SC[C@H](NC(=O)CC[C@H](N)C(=O)O)C(=O)NCC(=O)O)C1=CCOC1=O` (single isomer, unassigned; diastereomer 1), for which the Drug metabolism entry in [1] was “metabolite_detected”.
As for `C=C1CC[C@@H]2[C@](C)(CO)[C@H](O)CC[C@@]2(C)[C@@H]1C/C=C1/C(=O)OC[C@H]1OC(C)=O`, the GI50 in the data set with MCF7 [2] came to 5.49 µM.
With `C=C1CC[C@@H]2[C@](C)(CO)[C@H](O)CC[C@@]2(C)[C@@H]1C/C=C1/C(=O)OC[C@H]1OC(=O)CBr`, the result with HEK293 [3], in the data set with HEK293 [14], in the data set with HEK293 [19], with HEK293 [20] and in the data set on HEK293 [34] was inactive. Moreover, the Activity in the data set on HEK293 [4] is 10.44%; in the data set with HEK293 [6] it was 1.71%; in the data set on HEK293 [9], 14.98%; in the data set with HEK293 [12] it was 60.44%; in the data set with HEK293 [13], “Dose-dependent effect”; with HEK293 [16], 76.62%. The Activity was 88.84% in the data set with HEK293 [17]; 1.57% with HEK293 [18]; 19.57% in the data set with HEK293 [24]; 9.01% with HEK293 [28]; 3.96% in the data set with HEK293 [30]; 0.58% with HEK293 [33]. The Activity in the data set with HEK293 [35] is 2.82%; in the data set on HEK293 [37], 6.69%; with HEK293 [38], 67.33%; in the data set on HEK293 [39], 10.28%; in the data set with HEK293 [40], 25.16%. Also, the outcome (with HEK293 [5]; in [7]; with HEK293 [8]; in the data set with HEK293 [10]; with HEK293 [11]; with HEK293 [15]) was Active. For the same compound, the result in the data set with HEK293 [21], in the data set on HEK293 [23] and in the data set on HEK293 [26] was Active. For the same compound, the median lethal concentration (LC50) was 45 µM in the data set on Vero and over 40 µM in data set [25]. Also, the values for the fold change (FC) (in data set [22]; with HEK293 [27]) were 5 and over 4, respectively. For the same compound, in [29], the inhibition result is “Dose-dependent effect”. Besides, the CC50 is 12 µM with HEK293 [31] and 8.4 µM in the data set with MCF7 [36]. In data set [32], this compound yielded a Retention_time of 24.5 min.
